SR-BI HDL uptake: mouse SR-BI HDL lipid transfer inhibition; Q61009; ldlA[mSR-BI] CHO cells, DiI-HDL uptake fluorescence, 3 h; inhibition, % at 12.5 µM; 320,000 compounds, 0.96% hits; AID 488896;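 active = mean replicate inhibition of at least 70% and a set share of replicates each scoring 70 or more; inconclusive = meets just one of the two criteria; inactive = fails both criteria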;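 note: 0% = median of neutral control wells and 100% = median of positive control wells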
SR-BI DiI-HDL act: SR-BI HDL lipid transfer activation. CHO ldlA[mSR-BI] cells, DiI-HDL uptake fluorescence, 3 h; 100 = double the neutral-control signal. activation, % at 12.5 µM. 320,000 compounds, 0.096% hits. AID 504775;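 active = mean replicate activation of at least 60% and every replicate at or above 60%; inconclusive = mean or all-replicate condition met, but not both; inactive = mean below 60% and not all replicates reaching 60%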;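 note: 0% = median plate neutral-control signal and 100% = twice that signal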
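Material: SR-BI-overexpressing, LDLR-lacking CHO cells | Dosing: Single compound concentration, delivered by pin transfer | Probe or stimulus: Labelled HDL, 10 µg/mL | Signal: Bottom-read cell fluorescence after medium removal, ex 550/em 595 nm | Schedule: 3 h, 37 °C | Evaluation: HDL uptake via cellular fluorescence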
CAL PDZ FP-1: blocks peptide binding to human CAL PDZ domain; purified CAL PDZ, TMR-peptide fluorescence polarization, 1 h; inhibition, % at 20 µM; 330,000 compounds, 0.02% hits;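 active = highest replicate inhibition of at least 40%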;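 note: plate controls were DMSO neutral control wells for no effect and unlabeled competitor peptide control wells for full effect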
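Material: tagged CAL PDZ domain; buffer or medium: 25 mM sodium phosphate pH 7.4, 150 mM NaCl, TCEP, IgG, Thesit; compound dosing: single point, 20 µM; schedule: 1 h incubation at room temperature before polarization reading; measured by: FP readout, S and P plane fluorescence; read-out basis: percent inhibition from loss of millipolarization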
CAL PDZ FP-2: CAL PDZ (human) peptide binding inhibition; Q9HD26; purified CAL PDZ, TMR-peptide fluorescence polarization, 1 h; inhibition, % at 24.9 µM; 300,000 compounds, 0.92% hits;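 active = mean inhibition of at least 30% with at least half of replicates also reaching 30%; inconclusive = no clear call, values can overlap the other calls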;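 note: 0% = DMSO neutral control and 100% = excess unlabeled competitor peptide PRC23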
dFosB act-1: enhances mouse delta FosB homodimer DNA binding. purified delta FosB, TAMRA-CDK5 oligo fluorescence polarization; percent of positive-control signal above neutral wells. activation, % at 25 µM. 340,000 compounds, 0.99% hits;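 active = mean activation above about 17%, with every replicate also reaching it, limit read from the data, passing the limit was not always enough; inconclusive = only one of the two conditions met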
Target sequence (P13346 whole entry, looked up): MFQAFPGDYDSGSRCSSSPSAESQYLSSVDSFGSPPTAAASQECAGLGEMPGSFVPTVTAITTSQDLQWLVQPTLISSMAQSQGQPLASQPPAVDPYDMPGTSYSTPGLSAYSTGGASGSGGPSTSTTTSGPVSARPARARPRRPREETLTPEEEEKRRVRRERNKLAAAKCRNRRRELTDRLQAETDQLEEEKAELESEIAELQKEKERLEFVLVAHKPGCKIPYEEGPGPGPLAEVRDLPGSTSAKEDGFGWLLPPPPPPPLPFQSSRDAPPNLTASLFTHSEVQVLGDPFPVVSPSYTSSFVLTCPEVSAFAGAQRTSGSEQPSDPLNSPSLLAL
dFosB act-2: delta FosB (mouse) homodimer activation. shares compounds with dFosB act-1. purified delta FosB, TAMRA-CDK5 oligo fluorescence polarization; normalised: neutral wells 0, positive control 100. activation, % at 24.9 µM. 2,400 tested, under 10 active;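 active = highest replicate activation at or above 34% and every replicate reaching that threshold; inconclusive = meets only one of the two criteria; inactive = meets neither criterion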;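 note: higher polarization means more probe DNA bound by delta FosB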
Numbers without * were called inactive; ? = inconclusive; nt = not tested or not shown. The list is not random: actives were taken first. Their share in the collection is about 2.8%.

SMILES | SR-BI HDL uptake | SR-BI DiI-HDL act | CAL PDZ FP-1 | CAL PDZ FP-2 | dFosB act-1 | dFosB act-2
N#Cc1ccc(-c2cccnc2)nc1SCc1ccc(Cl)c(Cl)c1 | 14 | -14 | -3 | -3 | 9 | nt
O=C(CSc1nc(-c2cccs2)cc(C(F)(F)F)n1)NCc1ccccc1 | -4 | 4 | 0 | nt | 22* | 5
CC1(C)CC(=O)CC(=O)/C1=N\Nc1c(Cl)cc(Cl)cc1Cl | -2 | 2 | 0 | -1 | 3 | nt
COC(=O)c1sccc1NC(=O)CC1C(=O)NCCN1C(=O)c1ccc(F)cc1 (stereo not drawn) | -12 | 12 | 0 | 1 | -11 | nt
C(=C\c1ccc2ccccc2n1)/c1ccccc1 | 17 | -15 | -2 | -6 | -12 | nt
CCC(CC)C(=O)Nc1cccc(S(=O)(=O)c2cccc(NC(=O)C(CC)CC)c2)c1 | 22 | -22 | 0 | 4 | 17* | 3
CCN(CC(=O)Nc1ccc2c(c1)OCCO2)C(=O)c1ccc(S(=O)(=O)N(C)C)cc1 | 9 | -9 | -2 | 0 | 0 | nt
COc1ccc(OC)c(/C=N/NC(=O)c2ccncc2)c1 | -1 | 1 | -1 | -3 | 3 | nt
NC1=NC[C@@H](Cc2ccc(O)cc2)N1CCc1cc(C(F)(F)F)cc(C(F)(F)F)c1 | 19 | -19 | -1 | -5 | 22* | 8
COC(=O)c1cc(OC)c(OC)cc1NC(=O)c1cc(OC)cc(OC)c1 | 52 | -52 | -3 | -2 | 23* | -4
Cc1ccccc1NC(=O)CSc1nc2scc(C)c2c(=O)[nH]1 | nt | nt | -3 | 0 | 28* | 3
COc1cc(OC)c(-c2nc(-c3ccncc3)no2)cc1OC | 25 | -25 | -1 | -4 | 21* | 6
O=C(NCc1ccc(F)cc1)C1CCCN(c2nc3ccsc3c(=O)s2)C1 (stereo not drawn) | nt | nt | 0 | nt | 75* | -8
CCc1cc2ccc(C)cc2nc1SCC(=O)Nc1c[nH]c(=O)[nH]c1=O | 10 | -10 | 0 | -5 | 22* | 6
N#Cc1cnc(NOCc2ccc(Cl)cc2)nc1 | -20 | 20 | -1 | -7 | -6 | nt
Cc1ccc2nc(COC(=O)c3cnccn3)cc(=O)n2c1 | 5 | -5 | 0 | 0 | -2 | nt
CCNC(=O)Nc1nc2ccccc2s1 | 0 | 0 | -1 | -5 | 0 | nt
O=[N+]([O-])c1cccc(/C=N/Nc2nc(NCc3ccccc3)nc(N3CCOCC3)n2)c1 | -4 | 4 | -2 | -1 | 8 | nt
COc1ccc(Br)cc1/C=C/C(=O)OCC(=O)NCCc1ccc(S(N)(=O)=O)cc1 | 27 | -27 | -2 | -8 | 22* | 4
COC(=O)c1ccc(NC(=O)CN2C(=O)NC3(CCC(C)CC3)C2=O)cc1 (stereo not drawn) | -10 | 10 | -1 | 56* | 18* | 3
CC(=O)Nc1ccc(NC(=O)COC(=O)c2ccc(S(=O)(=O)N(C)c3ccccc3)cc2)cc1 | 29 | -29 | 0 | nt | 38* | 0
COc1ccc(N2C(=O)CC(NNC(=O)c3ccc(Br)s3)C2=O)cc1 (stereo not drawn) | 6 | -6 | -3 | 0 | 45* | -2
COc1ccc(C(=O)NC(=S)Nc2cccc(NC(=O)c3ccco3)c2)cc1[N+](=O)[O-] | 15 | -15 | -3 | -4 | 5 | nt
N#Cc1ccc(-c2ccc(OCC(=O)NCCc3ccccc3)cc2)cc1 | 25 | -25 | -1 | 0 | 0 | nt
Cc1cc(OC(C)C(=O)NCc2ccncc2)c2c(C)c(C)c(=O)oc2c1 (stereo not drawn) | 0 | 0 | -3 | -2 | -10 | nt
SMILES | SR-BI HDL uptake | SR-BI DiI-HDL act | CAL PDZ FP-1 | CAL PDZ FP-2 | dFosB act-1 | dFosB act-2
Cc1cc(C)c(NC(=O)Nc2ccccc2C)c(Cl)c1 | nt | nt | 0 | 3 | 20* | 2
CCOC(=O)Nc1sc(C)nc1-c1ccccc1 | 20 | -20 | -2 | -4 | -1 | nt
O=C(O)CC(=O)NC12CC3CC(CC(C3)C1)C2 | 42 | -42 | 0 | 1 | 4 | nt
COc1ccc(NC(=O)c2oc3ccccc3c2NC(=O)c2ccco2)cc1 | 57 | -57 | -2 | 4 | 21* | -1
CC(=O)Nc1cccc(NC(=O)Nc2cccc3ccccc23)c1 | 11 | -11 | 0 | -1 | 21* | -3
N#Cc1ccc(NC(=O)c2cc(-c3cccs3)on2)cc1 | 19 | -19 | 0 | -5 | 22* | 6
Cc1ccc(Nc2nnc(SCc3nc4ccccc4c(=O)[nH]3)s2)cc1 | nt | nt | -2 | 1 | 43* | -1
CCN(CC(=O)N1CCOCC1)S(=O)(=O)c1ccc(F)cc1 | nt | nt | -3 | -3 | -6 | nt
CCOCCc1nnc(NC(=O)C2CCN(C(=O)c3ccco3)CC2)s1 | nt | nt | 0 | -3 | -7 | nt
Cc1cccc(C(=O)N2CCCC(CCC(=O)N3CCN(c4ccccn4)CC3)C2)c1C (stereo not drawn) | 9 | -9 | -1 | nt | -8 | nt
COc1ccc2cc(OCC(=O)NNC(=O)Nc3ccc(C(C)=O)cc3)ccc2c1 | -2 | 2 | -7 | -4 | 99* | 5
CCC1CN(C(=O)N2CCC(C(=O)NCc3ccccc3OC)CC2)c2ccccc2O1 (stereo not drawn) | 41 | -41 | -2 | 1 | -5 | nt
COc1ccc(NC(=O)CN(C)C(=O)c2ccc(C)c(S(=O)(=O)N3CCCCC3)c2)cc1 | -4 | 4 | -1 | -3 | -6 | nt
COc1cc2c(cc1OC)-c1cc3ccc4c(c3c[n+]1CC2)OCO4 | 8 | -8 | 1 | -9 | 38* | -22
Cc1ccc(CNc2ccc3nnc(-c4ccccc4)n3n2)cc1 | 2 | -2 | -1 | -7 | 23* | 5
O=C(N/N=C/c1cccc(OC2CSC2)c1)c1ccccc1O | -9 | 9 | 0 | -2 | 29* | -1
O=C(Nc1ccccc1)c1ccc(S(=O)(=O)Nc2cccc(O)c2)cc1 | 12 | -12 | -1 | -2 | 4 | nt
COc1ccccc1NC(=O)c1sc2ncn(CC(=O)N3CCC(C)CC3)c(=O)c2c1C | 5 | -5 | -1 | -1 | -1 | nt
CCN1CCN(c2ccc(S(=O)(=O)N3CCCCC3)cc2NC(=O)c2ccc(C)o2)CC1 | 1 | -1 | -1 | -5 | -3 | nt
Cc1ccc(NC(=O)Nc2ccc(Cl)cc2)c(Br)c1 | 19 | -19 | 0 | -6 | 3 | nt
O=C(N=c1ccn(-c2nc3ccccc3nc2NS(=O)(=O)c2ccccc2)cc1)c1ccccc1Cl | 28 | -28 | -4 | -5 | -8 | nt
CCCCN1C(=O)C(=O)N(CC(=O)c2cc(C)n(C3CC3)c2C)C1=O | 4 | -4 | 0 | 1 | -14 | nt
O=C(CSc1nc2cc(Cl)c(Cl)cc2[nH]1)c1ccc2c(c1)OCO2 | 6 | -6 | 0 | -2 | 28* | 4
Cc1ccccc1Nc1ccc2nonc2c1[N+](=O)[O-] | 0 | 0 | nt | -13 | 1 | nt

Screening results as filed in PubChem.
